Data as given in publication PMC3228889 (International Journal of Cancer. Journal International du …, 2011).
pIC50: −log10 of the molar value. Where two headings read alike, the source gives them in different places.

Columns and labels:
[1] = system: U266 MM cells; test: MTT cell viability assay; type: cell-based, human; conditions: read-out: IC50 cell viability, U266, 72 hours
[2] = system: ARH-77 MM cells; test: MTT cell viability assay; type: cell-based, human; conditions: read-out: IC50 cell viability, ARH-77, 72 hours
[3] = molecular target: T1, STAT3 (Homo sapiens, UniProt P40763); test: STAT3 DNA binding activity in nuclear extracts; type: cell-based; conditions: 24 hours, U266 and ARH-77 MM cells
T1 sequence (P40763 whole entry): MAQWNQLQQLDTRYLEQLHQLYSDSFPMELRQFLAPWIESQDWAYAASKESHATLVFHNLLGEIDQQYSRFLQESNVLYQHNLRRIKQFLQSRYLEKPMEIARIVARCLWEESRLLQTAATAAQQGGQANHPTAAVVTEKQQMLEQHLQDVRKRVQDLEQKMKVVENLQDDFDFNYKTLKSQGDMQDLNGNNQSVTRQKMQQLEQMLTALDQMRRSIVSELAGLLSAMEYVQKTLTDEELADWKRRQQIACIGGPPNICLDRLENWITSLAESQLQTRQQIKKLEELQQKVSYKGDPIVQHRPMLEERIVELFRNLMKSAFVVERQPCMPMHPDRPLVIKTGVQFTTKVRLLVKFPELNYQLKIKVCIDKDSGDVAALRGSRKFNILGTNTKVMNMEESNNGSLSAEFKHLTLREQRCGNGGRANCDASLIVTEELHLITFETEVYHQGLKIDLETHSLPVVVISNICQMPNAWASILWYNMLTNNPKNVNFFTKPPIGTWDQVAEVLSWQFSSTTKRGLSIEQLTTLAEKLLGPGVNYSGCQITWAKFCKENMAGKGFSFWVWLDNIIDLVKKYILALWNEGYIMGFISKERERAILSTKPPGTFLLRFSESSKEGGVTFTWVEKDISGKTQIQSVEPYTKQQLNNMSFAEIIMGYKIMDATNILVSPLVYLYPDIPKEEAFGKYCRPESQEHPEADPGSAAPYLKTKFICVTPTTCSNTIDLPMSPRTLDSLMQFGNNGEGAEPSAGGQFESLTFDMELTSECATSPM

[4] = system: U266 MM cells; test: Annexin-V/PI flow cytometry apoptosis; type: cell-based, human; conditions: 24 hours
How it was run: (§1)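 Cells were treated with test compound or DMSO for 24 h, harvested, washed in cold PBS and resuspended in 1× binding buffer at 1 × 10^6 cells/ml. Annexin V-FITC and PI were added for 15 min at RT in the dark. Analysis was by flow cytometry within 1 h. Results come from at least 3 independent experiments, compared with DMSO by Mann-Whitney test.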

[5] = system: ARH-77 MM cells; test: Annexin-V/PI flow cytometry apoptosis; type: cell-based, human; conditions: 24 hours
How it was run: as §1

[6] = system: U266 cells; test: Synergy of LLL12 and lenalidomide, combinational index; type: cell-based, human; conditions: LLL12 combined with lenalidomide, U266, all combinations; CI < 1 = synergism
[7] = system: ARH-77 MM tumor cells; test: Mouse xenograft model; type: in vivo, NOD/SCID mice; conditions: 5 mg/kg daily intraperitoneal, vs DMSO
[8] = molecular target: T1, STAT3; test: Western blot, constitutive STAT3 phosphorylation; type: cell-based
How it was run: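 U266 and ARH-77 cells were treated with test compound or DMSO for 24 h. Primary CD138+ patient cells were isolated by positive magnetic selection (n=3 patients). Cells were lysed in cold RIPA buffer with protease inhibitors, run on SDS-PAGE and transferred to PVDF. Blots were probed for p-STAT3 (Tyr705) and total STAT3 and developed by chemiluminescence, with GAPDH as loading control.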

[9] = molecular target: T1, STAT3; test: Western blot, IL-6 and IFN-α induced STAT3 phosphorylation; type: cell-based; conditions: MM.1S, 2 hours pre-treatment, 30 minutes stimulation
[10] = molecular target: STAT1 (Homo sapiens, UniProt P42224); test: Western blot, cytokine-induced STAT1 phosphorylation; type: cell-based; conditions: MM.1S, IFN-α stimulated, 2 hours pre-treatment
How it was run: (§2)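 MM.1S cells were serum-starved for 24 h, then pre-treated for 2 h with test compound (2.5–10 μM), a reference STAT3 inhibitor (2.5–20 μM) or DMSO. IFN-α (25ng/ml) was added for 30 min in the presence or absence of test compound. Western blots of RIPA lysates were probed for p-STAT1 (Tyr701) or p-STAT2 (Tyr690).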

[11] = molecular target: STAT2 (Homo sapiens, UniProt P52630); test: Western blot, cytokine-induced STAT2 phosphorylation; type: cell-based; conditions: MM.1S, IFN-α stimulated, 2 hours pre-treatment
Sequence of STAT2 (P52630 whole entry): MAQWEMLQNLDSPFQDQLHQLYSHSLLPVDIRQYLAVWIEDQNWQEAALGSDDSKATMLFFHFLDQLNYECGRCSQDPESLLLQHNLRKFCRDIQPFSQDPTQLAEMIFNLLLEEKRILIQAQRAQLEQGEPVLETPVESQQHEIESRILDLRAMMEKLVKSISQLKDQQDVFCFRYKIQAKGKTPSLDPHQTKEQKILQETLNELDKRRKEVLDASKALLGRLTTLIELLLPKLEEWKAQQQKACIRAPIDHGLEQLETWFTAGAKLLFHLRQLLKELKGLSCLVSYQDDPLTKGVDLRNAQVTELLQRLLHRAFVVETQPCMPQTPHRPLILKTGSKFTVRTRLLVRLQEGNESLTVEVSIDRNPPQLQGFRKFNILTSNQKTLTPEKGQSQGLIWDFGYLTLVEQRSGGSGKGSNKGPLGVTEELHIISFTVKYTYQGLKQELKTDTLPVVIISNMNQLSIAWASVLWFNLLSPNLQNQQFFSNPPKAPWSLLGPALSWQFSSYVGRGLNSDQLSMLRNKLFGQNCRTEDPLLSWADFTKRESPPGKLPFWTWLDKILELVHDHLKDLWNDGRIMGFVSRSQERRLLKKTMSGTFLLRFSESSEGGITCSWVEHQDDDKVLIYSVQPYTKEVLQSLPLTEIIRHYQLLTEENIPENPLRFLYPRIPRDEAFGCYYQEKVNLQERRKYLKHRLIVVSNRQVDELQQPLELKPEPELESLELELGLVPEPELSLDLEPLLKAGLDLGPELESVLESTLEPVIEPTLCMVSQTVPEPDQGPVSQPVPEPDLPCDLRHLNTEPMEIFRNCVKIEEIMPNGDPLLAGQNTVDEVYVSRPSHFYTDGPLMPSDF
How it was run: as §2

[12] = molecular target: STAT4 (Homo sapiens, UniProt Q14765); test: Western blot, IL-4 induced STAT4 phosphorylation; type: cell-based; conditions: IM-9 human MM cells
How it was run: (§3)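 IM-9 cells were serum-starved for 24 h, then left untreated or pre-treated for 2 h with test compound (2.5–10 μM), a reference STAT3 inhibitor (2.5–20 μM) or DMSO. IL-4 (25ng/ml) was added, and cells were harvested 30 min later. Blots of RIPA lysates were probed for p-STAT4 (Tyr693) or p-STAT6 (Tyr641).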

[13] = molecular target: STAT6 (Homo sapiens, UniProt P42226); test: Western blot, IL-4 induced STAT6 phosphorylation; type: cell-based; conditions: IM-9 human MM cells
Sequence of STAT6 (P42226 whole entry): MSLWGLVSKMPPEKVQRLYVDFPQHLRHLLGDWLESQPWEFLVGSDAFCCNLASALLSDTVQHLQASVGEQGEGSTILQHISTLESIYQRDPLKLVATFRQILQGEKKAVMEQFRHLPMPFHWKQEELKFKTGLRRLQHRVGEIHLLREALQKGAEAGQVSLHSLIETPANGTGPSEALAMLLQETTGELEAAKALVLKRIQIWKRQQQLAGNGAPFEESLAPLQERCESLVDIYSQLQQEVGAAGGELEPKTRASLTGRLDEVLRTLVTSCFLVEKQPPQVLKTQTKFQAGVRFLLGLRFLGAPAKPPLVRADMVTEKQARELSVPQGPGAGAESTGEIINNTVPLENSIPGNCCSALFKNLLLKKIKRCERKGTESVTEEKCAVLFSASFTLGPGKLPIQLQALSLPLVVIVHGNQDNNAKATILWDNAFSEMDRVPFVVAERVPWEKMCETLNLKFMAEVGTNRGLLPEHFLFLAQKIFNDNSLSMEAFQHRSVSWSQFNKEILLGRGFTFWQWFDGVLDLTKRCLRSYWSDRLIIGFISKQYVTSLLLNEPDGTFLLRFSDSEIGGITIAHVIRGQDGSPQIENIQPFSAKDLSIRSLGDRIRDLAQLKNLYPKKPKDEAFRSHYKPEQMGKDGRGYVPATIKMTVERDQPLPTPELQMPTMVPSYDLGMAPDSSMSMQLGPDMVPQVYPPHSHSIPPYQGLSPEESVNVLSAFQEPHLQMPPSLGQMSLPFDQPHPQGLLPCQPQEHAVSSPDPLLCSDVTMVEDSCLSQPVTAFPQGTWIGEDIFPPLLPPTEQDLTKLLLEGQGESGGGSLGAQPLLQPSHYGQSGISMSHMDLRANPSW
How it was run: as §3

[14] = system: mTOR; test: Western blot, mTOR phosphorylation; type: cell-based, human; conditions: U266 and ARH-77 MM cells
How it was run: (§4)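 MM cells were treated with test compound (2.5, 5 or 10μM) or DMSO for 24 h, then lysed in cold RIPA buffer with protease inhibitors. Lysates were run on SDS-PAGE, transferred to PVDF and probed with antibodies to p-ERK1/2 (Thr202/Tyr204), p-Src (Tyr416), p-mTOR (Ser2448), or cleaved caspase-3 and cleaved PARP. Detection was by enhanced chemiluminescence, with GAPDH as loading control.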

[15] = system: Src; test: Western blot, Src phosphorylation; type: cell-based, human; conditions: U266 and ARH-77 MM cells
How it was run: as §4

[16] = system: ERK(1/2); test: Western blot, ERK; type: cell-based, human
How it was run: as §4

[17] = system: RPMI-8226; test: Western blot, cleaved caspase-3 and PARP; type: cell-based, human; conditions: IL-6 independent RPMI-8226, P-STAT3 too low to be detected
How it was run: as §4

[18] = system: MM1.S MM cells; test: MTT viability of MM1.S cells; type: cell-based, human
[19] = molecular target: T1, STAT3; test: STAT3 nuclear localization, immunofluorescence staining; type: cell-based; conditions: U266 cells
[20] = system: STAT3 downstream target genes; test: RT-PCR of STAT3 downstream target genes; type: cell-based, human; conditions: U266 and ARH-77, 24-h
[21] = molecular target: BMX (Homo sapiens, UniProt P51813); conditions: read-out: IC50 kinase activity, BMX; 10 concentrations, 100 μM highest
Sequence of BMX (P51813 whole entry): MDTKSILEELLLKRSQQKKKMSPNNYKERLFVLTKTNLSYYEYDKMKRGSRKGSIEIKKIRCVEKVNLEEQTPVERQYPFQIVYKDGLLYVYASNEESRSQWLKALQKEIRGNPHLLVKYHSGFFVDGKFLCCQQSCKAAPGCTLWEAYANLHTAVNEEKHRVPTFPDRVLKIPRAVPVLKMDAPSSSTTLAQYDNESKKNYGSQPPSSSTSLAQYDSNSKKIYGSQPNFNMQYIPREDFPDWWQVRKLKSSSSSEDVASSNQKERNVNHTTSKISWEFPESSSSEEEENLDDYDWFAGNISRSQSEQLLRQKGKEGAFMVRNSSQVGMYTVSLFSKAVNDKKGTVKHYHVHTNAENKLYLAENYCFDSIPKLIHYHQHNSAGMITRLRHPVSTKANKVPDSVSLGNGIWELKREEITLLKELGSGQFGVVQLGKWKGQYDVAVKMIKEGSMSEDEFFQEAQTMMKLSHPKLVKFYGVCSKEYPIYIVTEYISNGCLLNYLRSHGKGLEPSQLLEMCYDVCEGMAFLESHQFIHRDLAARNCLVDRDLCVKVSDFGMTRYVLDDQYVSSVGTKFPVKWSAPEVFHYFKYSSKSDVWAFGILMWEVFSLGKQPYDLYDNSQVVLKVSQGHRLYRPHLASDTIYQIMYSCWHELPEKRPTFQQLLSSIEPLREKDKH

[22] = molecular target: Fgr (Homo sapiens, UniProt P09769); conditions: read-out: IC50 kinase activity, Fgr; 10 concentrations, 100 μM highest
[23] = molecular target: LcK (Homo sapiens, UniProt P06239); conditions: read-out: IC50 kinase activity, LcK; 10 concentrations, 100 μM highest
[24] = molecular target: BRK (Homo sapiens, UniProt Q13882); conditions: read-out: IC50 kinase activity, BRK; 10 concentrations, 100 μM highest
[25] = molecular target: Fyn (Homo sapiens, UniProt P06241); conditions: read-out: IC50 kinase activity, Fyn; 10 concentrations, 100 μM highest
[26] = molecular target: Lyn (Homo sapiens, UniProt P07948); conditions: read-out: IC50 kinase activity, Lyn; 10 concentrations, 100 μM highest
[27] = molecular target: CSK (Homo sapiens, UniProt P41240); conditions: read-out: IC50 kinase activity, CSK; 10 concentrations, 100 μM highest
Sequence of CSK (P41240 whole entry): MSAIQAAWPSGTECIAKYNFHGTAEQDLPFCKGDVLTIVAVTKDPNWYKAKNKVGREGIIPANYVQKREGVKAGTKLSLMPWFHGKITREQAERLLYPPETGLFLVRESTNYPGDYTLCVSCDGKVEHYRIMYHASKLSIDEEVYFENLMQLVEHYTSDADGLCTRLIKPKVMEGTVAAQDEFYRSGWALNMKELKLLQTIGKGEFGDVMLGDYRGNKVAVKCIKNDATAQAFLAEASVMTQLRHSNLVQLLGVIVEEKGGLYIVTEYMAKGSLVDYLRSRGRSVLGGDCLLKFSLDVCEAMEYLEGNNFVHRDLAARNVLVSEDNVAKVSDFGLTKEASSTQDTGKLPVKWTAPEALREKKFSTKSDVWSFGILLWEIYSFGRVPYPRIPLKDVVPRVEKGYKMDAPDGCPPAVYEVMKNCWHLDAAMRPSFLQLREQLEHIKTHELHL

[28] = molecular target: JAK3 (Homo sapiens, UniProt P52333); conditions: read-out: IC50 kinase activity, JAK3; 10 concentrations, 100 μM highest
[29] = molecular target: ZAP-70 (Homo sapiens, UniProt P43403); conditions: read-out: IC50 kinase activity, ZAP-70; 10 concentrations, 100 μM highest
[30] = molecular target: AKT2 (Homo sapiens, UniProt P31751); conditions: read-out: IC50 kinase activity, AKT2; 10 concentrations, 100 μM highest
[31] = molecular target: IKKb (Homo sapiens, UniProt O14920); conditions: read-out: IC50 kinase activity, IKKb; 10 concentrations, 100 μM highest
[32] = molecular target: PAK2 (Homo sapiens, UniProt Q13177); conditions: read-out: IC50 kinase activity, PAK2; 10 concentrations, 100 μM highest
[33] = molecular target: CDK1/CyclinB (Homo sapiens, UniProt P06493); conditions: read-out: IC50 kinase activity, CDK1/CyclinB; 10 concentrations, 100 μM highest
[34] = molecular target: JNK1 (Homo sapiens, UniProt P45983); conditions: read-out: IC50 kinase activity, JNK1; 10 concentrations, 100 μM highest
[35] = molecular target: PDGFR-a (Homo sapiens, UniProt P16234); conditions: read-out: IC50 kinase activity, PDGFR-a; 10 concentrations, 100 μM highest
Sequence of PDGFR-a (P16234 24-1089): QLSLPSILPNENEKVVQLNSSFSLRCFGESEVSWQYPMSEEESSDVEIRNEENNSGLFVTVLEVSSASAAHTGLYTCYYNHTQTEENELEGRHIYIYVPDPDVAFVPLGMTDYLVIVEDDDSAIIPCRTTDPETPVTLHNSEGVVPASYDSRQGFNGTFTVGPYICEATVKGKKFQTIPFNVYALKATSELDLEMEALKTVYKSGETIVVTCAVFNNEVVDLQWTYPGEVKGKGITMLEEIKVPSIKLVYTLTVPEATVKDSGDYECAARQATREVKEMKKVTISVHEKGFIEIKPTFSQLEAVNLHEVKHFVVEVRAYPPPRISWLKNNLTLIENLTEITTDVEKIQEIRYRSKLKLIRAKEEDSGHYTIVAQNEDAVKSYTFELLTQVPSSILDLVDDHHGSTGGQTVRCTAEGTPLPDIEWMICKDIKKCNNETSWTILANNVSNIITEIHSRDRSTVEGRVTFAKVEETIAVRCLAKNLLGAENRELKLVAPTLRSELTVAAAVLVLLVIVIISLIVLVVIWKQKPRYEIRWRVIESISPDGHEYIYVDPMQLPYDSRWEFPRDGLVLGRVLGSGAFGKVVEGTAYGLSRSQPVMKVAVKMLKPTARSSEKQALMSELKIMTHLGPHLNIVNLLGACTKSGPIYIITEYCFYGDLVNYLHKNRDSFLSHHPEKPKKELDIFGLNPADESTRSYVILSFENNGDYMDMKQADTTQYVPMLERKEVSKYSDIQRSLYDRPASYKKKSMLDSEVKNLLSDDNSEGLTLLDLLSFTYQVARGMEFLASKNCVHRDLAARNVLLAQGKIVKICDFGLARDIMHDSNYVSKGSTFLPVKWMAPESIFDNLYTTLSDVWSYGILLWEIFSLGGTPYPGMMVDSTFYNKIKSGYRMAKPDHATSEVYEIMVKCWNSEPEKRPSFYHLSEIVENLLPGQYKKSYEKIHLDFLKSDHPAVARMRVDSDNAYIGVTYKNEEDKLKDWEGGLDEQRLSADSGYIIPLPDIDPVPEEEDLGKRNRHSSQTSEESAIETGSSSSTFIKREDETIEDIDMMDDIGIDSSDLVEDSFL

[36] = molecular target: FAK (Homo sapiens, UniProt Q05397); conditions: read-out: IC50 kinase activity, FAK; 10 concentrations, 100 μM highest
[37] = molecular target: JNK2 (Homo sapiens, UniProt P45984); conditions: read-out: IC50 kinase activity, JNK2; 10 concentrations, 100 μM highest
[38] = molecular target: PKC-a (Homo sapiens, UniProt P17252); conditions: read-out: IC50 kinase activity, PKC-a; 10 concentrations, 100 μM highest
[39] = molecular target: FGFR2 (Homo sapiens, UniProt P21802); conditions: read-out: IC50 kinase activity, FGFR2; 10 concentrations, 100 μM highest
[40] = molecular target: PAK1 (Homo sapiens, UniProt Q13153); conditions: read-out: IC50 kinase activity, PAK1; 10 concentrations, 100 μM highest
[41] = molecular target: PKC-d (Homo sapiens, UniProt Q05655); conditions: read-out: IC50 kinase activity, PKC-d; 10 concentrations, 100 μM highest
[42] = system: twenty one purified human protein kinases
[43] = 5 mg/kg daily intraperitoneal, vs vehicle-treated mice
[44] = system: normal human peripheral blood lymphocytes
[45] = system: normal human marrow [CD138(−)] cells; conditions: 10μM, 24h, MTS

For `NS(=O)(=O)c1cccc2c1C(=O)c1cccc(O)c1C2=O` [LLL12], the pIC50 [1] was 6.31, the pIC50 [2] was 5.71 and the “reduction of STAT3 DNA binding activity” value ([3]; 2.5μM) was 30–33%. The “reduction of STAT3 DNA binding activity” value ([3]; 5μM) was 58–69%, the “Apoptosis (Annexin V/PI)” value ([4]; U266, 2.5μM) was 38.2% and the “Apoptosis (Annexin V/PI)” value ([4]; U266, 5μM) was 53.3%. For the same molecule, the “Apoptosis (Annexin V/PI)” value ([5]; ARH-77, 2.5μM) was 70.8%, the “Apoptosis (Annexin V/PI)” value ([5]; ARH-77, 5μM) was 73.5% and the “Combinational Index (CI)” value [6] was “less than 1”. The “STAT3 phosphorylation in tumors” value ([7]; Western blot) was “inhibited STAT3 phosphorylation”, the tumor volume ([7]; p < 0.05) was “significantly suppressed” and the tumor weight ([7]; p < 0.05) was “significantly suppressed”. The “STAT3 phosphorylation at Tyr 705” value ([8]; U266 and ARH-77, 2.5μM or 5μM, 24 hours) was “inhibited STAT3 phosphorylation”, the STAT3 phosphorylation ([8]; primary human MM cells from three patients) was “inhibited STAT3 phosphorylation” and the “IL-6 and IFN-α induced STAT3 phosphorylation” value [9] was “prevented phosphorylation of STAT3”. The STAT1 phosphorylation [10] was “but not STAT1 or STAT2”, the STAT2 phosphorylation [11] was “but not STAT1 or STAT2” and the “STAT4 phosphorylation by IL-4” value [12] was “did not prevent phosphorylation”. The “STAT6 phosphorylation by IL-4” value [13] was “did not prevent phosphorylation”, the “phosphorylation of mTOR” value [14] was “not reduced significantly” and the “phosphorylation of Src” value [15] was “not reduced significantly”. For the same molecule, the “phosphorylation of ERK(1/2)” value ([16]; ARH-77 MM cells, 5μM) was “slightly reduced”, the “phosphorylation of ERK(1/2)” value ([16]; U266 MM cells) was “even increased” and the “cleaved caspase-3 and cleaved PARP” value [17] was “did not induce”. The “IL-6 increased cell proliferation/viability” value ([18]; IL-6 for 48 hours, MTT) was “blocked”, the STAT3 nuclear localization [19] was “most STAT3 was retained in cytoplasm and absent in nuclei” and the “transcription of cyclin D1, survivin, Bcl-2, Bcl-XL, DNMT1” value [20] was “inhibition of the transcription of all five”. The pIC50 [21] was less than 4.00, the pIC50 [22] was 4.24 and the pIC50 [23] was less than 4.00. It also gave a pIC50 [24] of less than 4.00, a pIC50 [25] of less than 4.00 and a pIC50 [26] of less than 4.00. The pIC50 [27] was 4.13, the pIC50 [28] was 4.05 and the pIC50 [29] was less than 4.00. It also gave a pIC50 [30] of 4.04, a pIC50 [31] of less than 4.00 and a pIC50 [32] of less than 4.00. For the same molecule, the pIC50 [33] was less than 4.00, the pIC50 [34] was less than 4.00 and the pIC50 [35] was less than 4.00. The pIC50 [36] was less than 4.00, the pIC50 [37] was less than 4.00 and the pIC50 [38] was less than 4.00. It also gave a pIC50 [39] of less than 4.00, a pIC50 [40] of less than 4.00 and a pIC50 [41] of less than 4.00. The pIC50 ([42]; read-out: IC50, kinases which contain an SH2 domain, BMX, BRK, CSK, Fgr, Fyn, JAK3, LcK, Lyn, ZAP-70, 57.19 μM to > 100 μM) was no more than 4.24, the pIC50 ([42]; read-out: IC50, other protein kinases, AKT2, CDK1/cyclin B, FAK, FGFR2, IKKβ, JNK1, JNK2, PAK1, PAK2, PDGFR-α, PKC-α, PKC-δ, 91.76 μM to > 100 μM) was no more than 4.04 and the “bodyweights of treated mice” value [43] was “not reduced”. For the same molecule, the “effect on normal cells” value [44] was “little effects” and the “effect on normal cells” value [45] was “little effects”.
With `Nc1cccc2c1CN(C1CCC(=O)NC1=O)C2=O` (stereo not shown) [lenalidomide, Lenalidomide, reference compound] the cell viability ([18]; lenalidomide alone) was “dose-dependent reduction of cell viability”.
For `O=[N+]([O-])c1ccc2c(c1)S(=O)(=O)C=C2` [Stattic, reference compound], the “IL-6 and IFN-α induced STAT3 phosphorylation” value [9] was “much less potent than LLL12”.
